Experimental data taken from ChEMBL document CHEMBL4765345, “Design, synthesis, and biological evaluation of dual targeting inhibitors of histone deacetylase 6/8 and bromodomain BRPF1” (Eur J Med Chem, 2020).

How the values were obtained:
THP-1 (Homo sapiens) = test: Antiproliferative activity against human THP-1 assessed as reduction in metabolically active cells by CellTiter-non radioactive cell proliferation assay
THP-1 [1] = test: Antiproliferative activity against human THP-1 assessed as reduction in cell growth at 4 uM by CellTiter-non radioactive cell proliferation assay; type: functional
HL-60 [2] = test: Antiproliferative activity against human HL60 assessed as reduction in cell growth at 20 uM by CellTiter-non radioactive cell proliferation assay; type: functional
THP-1 [3] = test: Antiproliferative activity against human THP-1 assessed as reduction in cell growth at 20 uM by CellTiter-non radioactive cell proliferation assay; type: functional
HL-60 [4] = test: Antiproliferative activity against human HL60 assessed as reduction in cell growth at 4 uM by CellTiter-non radioactive cell proliferation assay; type: functional
Summary of the method: (§1)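 HL60 cells plated at 5000 per well and given inhibitor or DMSO vehicle immediately. Compounds diluted from 200x DMSO stocks; three replicates per concentration. Growth read by CellTiter 96 Aqueous (MTS) assay. GI50 is the concentration cutting metabolically active cells by 50% versus DMSO control, taken from absorbance against log concentration.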

HEK293 = test: (§2) Cytotoxicity against human HEK293 assessed as reduction in cell viability incubated for 24 hrs by AlamarBlue assay; type: cell-based; settings: hek293, 24 h
Summary of the method: (§3)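 HEK293 cells were grown at 37 °C under 5% CO2 in DMEM with 10% FCS and 5 mM glutamine and seeded at 1.5 x 10³ cells per well. Compound at 50 μM was added at once. After 24 h AlamarBlue was added for another 21 h, and fluorescence was read at Ex 560/Em 590 nm. Triplicates over three independent experiments.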

THP-1 [5] = test: Antiproliferative activity against human THP-1 assessed as reduction in cell growth at 100 uM by CellTiter-non radioactive cell proliferation assay; type: functional
HL-60 [6] = test: Antiproliferative activity against human HL60 assessed as reduction in cell growth at 100 uM by CellTiter-non radioactive cell proliferation assay; type: functional
[7] = Chemical stability of the compound in standard cellular assay conditions measured after 4 days; type: physicochemical; settings: 96 h; time 4 day
Summary of the method: (§4)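 Compounds were incubated at 37 °C in DMEM (cellular assay conditions) or in PBS pH 7.4 (in vitro assay conditions) for various times up to 4 days. The parent compound and any hydrolysis products were detected and quantified by HPLC.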

[8] = target: T1, Protein deacetylase HDAC6 (Homo sapiens, UniProt Q9UBN7); test: Inhibition of recombinant human HDAC6 using Z-(Ac)Lys-AMC as substrate after 90 mins by fluorescence based micro plate assay
T1 sequence (Q9UBN7 whole entry): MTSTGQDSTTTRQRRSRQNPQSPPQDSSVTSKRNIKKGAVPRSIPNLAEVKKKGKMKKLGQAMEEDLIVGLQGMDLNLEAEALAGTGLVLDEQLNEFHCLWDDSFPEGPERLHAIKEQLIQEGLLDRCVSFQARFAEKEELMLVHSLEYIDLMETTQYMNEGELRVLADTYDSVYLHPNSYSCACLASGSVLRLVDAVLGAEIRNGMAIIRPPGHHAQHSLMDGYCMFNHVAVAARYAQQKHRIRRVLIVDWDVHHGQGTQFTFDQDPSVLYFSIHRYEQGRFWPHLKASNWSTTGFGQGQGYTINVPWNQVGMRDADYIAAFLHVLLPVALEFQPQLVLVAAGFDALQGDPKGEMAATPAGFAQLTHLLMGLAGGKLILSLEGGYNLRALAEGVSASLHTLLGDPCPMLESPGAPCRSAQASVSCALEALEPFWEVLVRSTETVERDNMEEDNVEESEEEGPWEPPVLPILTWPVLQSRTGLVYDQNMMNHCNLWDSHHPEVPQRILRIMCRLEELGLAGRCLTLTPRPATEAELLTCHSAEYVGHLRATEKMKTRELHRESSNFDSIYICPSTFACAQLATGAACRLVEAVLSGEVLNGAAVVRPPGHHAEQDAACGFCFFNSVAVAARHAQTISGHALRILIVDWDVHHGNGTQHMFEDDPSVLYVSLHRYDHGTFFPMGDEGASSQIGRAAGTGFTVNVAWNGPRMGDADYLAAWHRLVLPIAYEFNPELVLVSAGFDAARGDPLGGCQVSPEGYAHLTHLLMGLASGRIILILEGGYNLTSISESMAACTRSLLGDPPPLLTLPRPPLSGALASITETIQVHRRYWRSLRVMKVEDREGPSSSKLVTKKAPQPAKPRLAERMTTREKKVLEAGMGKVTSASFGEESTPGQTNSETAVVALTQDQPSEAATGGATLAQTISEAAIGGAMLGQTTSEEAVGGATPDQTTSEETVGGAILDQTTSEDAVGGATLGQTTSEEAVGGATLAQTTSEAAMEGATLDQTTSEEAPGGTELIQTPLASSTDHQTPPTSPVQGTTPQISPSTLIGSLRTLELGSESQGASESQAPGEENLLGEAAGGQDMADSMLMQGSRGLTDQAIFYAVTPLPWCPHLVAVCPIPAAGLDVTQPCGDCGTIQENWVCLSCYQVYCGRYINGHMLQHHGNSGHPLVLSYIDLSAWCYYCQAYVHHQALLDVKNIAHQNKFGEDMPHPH
Summary of the method: (§5)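 Recombinant human HDAC1 or HDAC6 incubated 90 min at 37 °C with 10.5 μM ZMAL (Z-(Ac)Lys-AMC) and increasing inhibitor concentrations, using a homogeneous fluorescence assay. Fluorescence read at Ex 390/Em 460 nm.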

[9] = Stability of the compound in phosphate buffer at pH 7.4 measured after 4 days; type: physicochemical; settings: pH 7.4, 96 h, time 4 day
Summary of the method: as §4

Histone deacetylase 1 = Histone deacetylase 1 (Homo sapiens, UniProt Q13547); test: Inhibition of recombinant human HDAC1 using Z-(Ac)Lys-AMC as substrate after 90 mins by fluorescence based micro plate assay
Summary of the method: as §5

THP-1 [10] = test: Antiproliferative activity against human THP-1 assessed as reduction in cell growth at 1 uM by CellTiter-non radioactive cell proliferation assay; type: functional
Peregrin = target: T2, Peregrin (Homo sapiens, UniProt P55201); test: Binding affinity to BRPF1 (unknown origin) by Isothermal titration calorimetry
T2 sequence (P55201 whole entry): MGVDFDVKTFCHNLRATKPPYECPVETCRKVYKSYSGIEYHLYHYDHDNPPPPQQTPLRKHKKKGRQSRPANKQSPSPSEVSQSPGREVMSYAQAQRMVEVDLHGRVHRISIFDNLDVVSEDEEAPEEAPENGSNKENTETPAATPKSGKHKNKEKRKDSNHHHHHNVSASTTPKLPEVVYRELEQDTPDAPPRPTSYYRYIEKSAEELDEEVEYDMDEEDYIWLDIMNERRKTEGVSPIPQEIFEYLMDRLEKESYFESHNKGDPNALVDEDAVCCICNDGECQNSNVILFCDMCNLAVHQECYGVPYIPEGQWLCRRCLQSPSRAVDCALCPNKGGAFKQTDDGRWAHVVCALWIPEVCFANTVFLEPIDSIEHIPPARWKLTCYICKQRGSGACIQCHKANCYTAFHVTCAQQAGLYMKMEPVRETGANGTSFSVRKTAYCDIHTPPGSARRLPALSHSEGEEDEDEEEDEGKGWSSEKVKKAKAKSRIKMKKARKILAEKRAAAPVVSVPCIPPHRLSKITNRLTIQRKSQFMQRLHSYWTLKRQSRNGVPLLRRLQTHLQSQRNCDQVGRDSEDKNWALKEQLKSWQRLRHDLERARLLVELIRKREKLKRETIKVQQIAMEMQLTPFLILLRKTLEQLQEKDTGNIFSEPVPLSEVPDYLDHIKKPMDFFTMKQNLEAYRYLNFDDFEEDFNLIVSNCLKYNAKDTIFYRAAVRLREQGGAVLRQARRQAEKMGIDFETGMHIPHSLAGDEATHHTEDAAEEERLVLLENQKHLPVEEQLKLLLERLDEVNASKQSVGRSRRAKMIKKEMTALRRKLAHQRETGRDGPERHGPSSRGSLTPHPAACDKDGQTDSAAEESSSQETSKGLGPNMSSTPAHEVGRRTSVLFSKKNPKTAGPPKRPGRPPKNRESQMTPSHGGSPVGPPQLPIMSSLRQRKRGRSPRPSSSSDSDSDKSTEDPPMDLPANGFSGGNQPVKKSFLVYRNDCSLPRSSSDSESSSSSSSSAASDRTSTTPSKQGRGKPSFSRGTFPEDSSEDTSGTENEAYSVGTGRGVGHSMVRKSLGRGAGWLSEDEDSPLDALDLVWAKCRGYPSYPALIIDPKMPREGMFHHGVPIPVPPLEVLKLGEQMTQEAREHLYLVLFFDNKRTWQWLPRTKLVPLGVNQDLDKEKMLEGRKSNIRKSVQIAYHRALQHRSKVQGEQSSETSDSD
Summary of the method: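 Isothermal titration calorimetry with recombinant BRPF1 (200–400 μM) in the injection syringe titrated into ligand (20–40 μM) in the sample cell. Kd was fitted from the titrations and reported with its P99 interval.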

HL-60 [11] = test: Antiproliferative activity against human HL60 assessed as reduction in cell growth at 1 uM by CellTiter-non radioactive cell proliferation assay; type: functional
Histone deacetylase 8 = target: T3, Histone deacetylase 8 (Homo sapiens, UniProt Q9BY41); test: Inhibition of human recombinant HDAC8 using H2N-Arg-His-Lys(Ac)-Lys(Ac)-AMC as substrate after 90 mins by fluorescence based micro plate assay
T3 sequence (Q9BY41 whole entry): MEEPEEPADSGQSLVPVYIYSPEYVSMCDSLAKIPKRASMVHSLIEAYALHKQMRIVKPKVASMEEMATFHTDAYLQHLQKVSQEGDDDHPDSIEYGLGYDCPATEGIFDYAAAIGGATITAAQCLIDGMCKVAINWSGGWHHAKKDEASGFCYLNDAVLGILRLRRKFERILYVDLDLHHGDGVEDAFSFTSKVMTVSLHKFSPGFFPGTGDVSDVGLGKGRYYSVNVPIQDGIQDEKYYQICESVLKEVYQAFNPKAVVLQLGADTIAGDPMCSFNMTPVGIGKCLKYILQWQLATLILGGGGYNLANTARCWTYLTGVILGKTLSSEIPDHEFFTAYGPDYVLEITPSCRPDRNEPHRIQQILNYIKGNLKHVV

[12] = Inhibition of HDAC (unknown origin); set-up: species or system Homo sapiens
[13] = target: T4, Protein deacetylase HDAC6 (Homo sapiens) (UniProt Q9UBN7); test: Inhibition of recombinant human HDAC6 at 10 uM using Z-(Ac)Lys-AMC as substrate after 90 mins by fluorescence based micro plate assay
T4 sequence (whole entry): T1 sequence (Q9UBN7 whole entry)
Summary of the method: as §5

[14] = as §2; type: cell-based; settings: HEK293 cells, read-out: INH
Summary of the method: as §3

[15] = target: T4, Protein deacetylase HDAC6 (Homo sapiens); test: Inhibition of recombinant human HDAC6 at 1 uM using Z-(Ac)Lys-AMC as substrate after 90 mins by fluorescence based micro plate assay
Summary of the method: as §5

HL-60 [16] = test: Antiproliferative activity against human HL60 assessed as reduction in cell growth at 50 uM by CellTiter-non radioactive cell proliferation assay; type: functional
Summary of the method: as §1

Chain of Histone deacetylase 1 (Q13547 whole entry): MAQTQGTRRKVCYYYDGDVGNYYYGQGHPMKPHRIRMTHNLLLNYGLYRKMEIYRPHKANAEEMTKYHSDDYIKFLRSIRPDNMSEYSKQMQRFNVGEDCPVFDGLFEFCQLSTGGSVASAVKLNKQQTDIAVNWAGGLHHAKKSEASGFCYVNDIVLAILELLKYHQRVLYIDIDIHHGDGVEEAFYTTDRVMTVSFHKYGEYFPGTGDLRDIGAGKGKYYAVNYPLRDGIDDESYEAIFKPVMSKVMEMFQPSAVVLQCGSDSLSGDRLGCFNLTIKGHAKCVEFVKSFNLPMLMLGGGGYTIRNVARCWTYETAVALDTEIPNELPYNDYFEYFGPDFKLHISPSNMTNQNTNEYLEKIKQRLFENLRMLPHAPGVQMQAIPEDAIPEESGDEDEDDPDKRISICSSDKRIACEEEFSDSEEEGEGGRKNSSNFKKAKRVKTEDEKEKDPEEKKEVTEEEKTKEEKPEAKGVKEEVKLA

SMILES	inhibition at 20 µM (HL-60 [2])	inhibition at 20 µM (THP-1 [3])	inhibition at 4 µM (HL-60 [4])	inhibition at 100 µM (THP-1 [5])	inhibition at 100 µM (HL-60 [6])	IC50 (Histone deacetylase 1)	inhibition at 1 µM (THP-1 [10])	Kd (Peregrin; read-out: Kd)	inhibition at 1 µM (HL-60 [11])	IC50 (Histone deacetylase 8)	also measured
COC(=O)c1ccc(OC)c(S(=O)(=O)Nc2ccc3c(c2)cc(C)c(=O)n3C)c1	44%	101%	39%	102%	66%	–	–	–	–	–	GI50 (THP-1 (Homo sapiens)): 5.5 µM; inhibition at 4 µM (THP-1 [1]): 40%; Activity (HEK293): Non-Toxic
Cc1cc2cc(NS(=O)(=O)Cc3ccc(C(=O)NO)cc3)ccc2n(C)c1=O	0%	8%	–	89%	27%	0.545 µM	0%	1.5 µM	5%	0.36 µM	Stabilty [7]: Stable; IC50 [8]: 0.152 µM; Stabilty [9]: Stable
O=C(CCCCCCOc1ccccc1C(=O)Nc1ncnc2[nH]cnc12)NO	–	–	–	–	–	–	–	–	–	–	IC50 [12]: 0.26 µM; Kd (Peregrin): 2.7 µM
COc1ccc(C(=O)NO)cc1NCc1ccc(OCCCCC(=O)Nc2ccc3c(c2)cc(C)c(=O)n3C)cc1	0%	0%	0%	–	0%	5.2 µM	–	4.08 µM	–	0.956 µM	inhibition [13]: 68%; cytotoxicity at 24 h [14]: 15%; inhibition [15]: 50%
Cc1cc2cc(NC(=O)c3ccc(S(=O)(=O)Nc4ccc5c(c4)cc(C)c(=O)n5C)cc3)ccc2n(C)c1=O	55%	84%	–	73%	–	–	0%	–	20%	–	inhibition at 50 µM (HL-60 [16]): 48%
